# In ChEMBL document CHEMBL4513216, “Probing the Open Global Health Chemical Diversity Library for Multistage-Active Starting Points for Next-Generation Antimalarials” (ACS Infect Dis, 2020):
# Test: Toxicity liver stage against HepG2, at 10uM
# Assay type: cell-based
# Parameters: test concentration 10 uM, cell line HepG2-A16-CD81EGFP
# Conditions: human, HepG2-A16-CD81EGFP cells; read-out: INHIBITION
# Summary of the method: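 Uninfected HepG2-A16-CD81EGFP cells, 3 × 10^3 per well, 1536-well, plated on prespotted compound at 10 μM final, parasite-free screening media added to match infected plates; puromycin 10 μM positive, DMSO 0.5% negative; run in parallel with 48 h PbLuc assay at 37 °C, 5% CO2; viability by CellTiter-Glo luminescence, normalized to controls.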
row,SMILES,cytotoxicity at 10 µM
1,O=C(NCCSc1ccccc1)[C@H]1CNC[C@H](C(=O)N2CCOCC2)C1,-1.97%
2,Cc1nc(-c2ccccc2C)n(CC(=O)NC(C)C)n1,7.47%
3,CC(C(=O)N1CCOCC1)N1CCc2cncnc2C1 (stereo not given),-5.05%
4,Cc1ccc(-c2c(C(=O)NC3CCN(C)CC3)csc2C)cc1,-130%
5,CCN1CCC2(CCC1=O)CN(c1nccc(N)n1)CCN2C (stereo not given),0.562%
6,O=C(NC1CCS(=O)(=O)C1)c1sccc1-c1ccc(F)cc1 (stereo not given),8.14%
7,COc1ccc2c(c1)C(=O)NC1(CC2)CCN(Cc2ccc(F)cc2)C1 (stereo not given),8.16%
8,COCCCn1ccc(NS(=O)(=O)c2cc(F)c(C)cc2F)n1,19.1%
9,Cc1nc(CN2CCCC(N(C)CC(=O)Nc3cccnc3)C2)no1 (stereo not given),-7.88%
10,CS(=O)(=O)N[C@@H]1CCO[C@]2(CCN(C(=O)c3cscn3)C2)C1,-67.2%
11,O=C1CN(C(=O)C2CCOC2)CCN1Cc1ccc(Cl)cc1 (stereo not given),-150%
12,Cc1cc(C)cc(CN2CCN(C(=O)COCC3CCCO3)CC2=O)c1 (stereo not given),4.07%
13,c1ccc(C(Cn2cccn2)Nc2cnccn2)cc1 (stereo not given),2.99%
14,COC(=O)CSc1nnc2[nH]c(=O)c3c(n12)CCCC3,-99.8%
15,O=C(Cn1cc(Cl)cn1)N1CCNC1=O,-13.2%
16,Cn1c(=O)c2sccc2n(CC(=O)Nc2cccc(Cl)c2)c1=O,5.86%
17,OC1(Cn2ccc3ncccc32)CCN(Cc2ccccn2)CC1,5.33%
18,Cc1noc2ncc(C(=O)N3CCCC3c3ccsc3)cc12 (stereo not given),-10.4%
19,CC(NCc1ccc(OCC(N)=O)cc1)c1ccc2c(c1)CCCC2 (stereo not given),-0.699%
20,Cc1ccc(CN2CCC(c3nnc(CN4CCCCC4)n3C)CC2)o1,-5.1%
21,CN(Cc1ccc(Cl)cc1)C(=O)Nc1cnn(CC(N)=O)c1,-17.6%
22,Cn1ccnc1CN1CCC2(CC1)CN(c1ccccn1)CCO2,-0.335%

row,SMILES,cytotoxicity at 10 µM
1,c1ccc(-c2nc(CN3CCn4c(nnc4C4CC4)C3)co2)cc1,-2.18%
2,COc1ccc(CCN)cc1-c1ccc(O)cc1,-3.05%
3,CC(C)(C)c1n[nH]c(C2CN(C(=O)C3=COCCC3)CCO2)n1 (stereo not given),-5.74%
4,CCN1C(=O)[C@]2(CC[C@@H]3CN(C(=O)Nc4ccc(F)cc4)C[C@@H]32)N=C1C,3.22%
5,COc1nn(C)c2c1CCCN(S(=O)(=O)c1cccs1)C2,-112%
6,O=C(c1ccc(C2CCCN2C(=O)c2ccc[nH]2)s1)N1CCSCC1 (stereo not given),3.59%
7,COc1ccc(CS(=O)(=O)CC(=O)NCc2ccccc2F)cc1F,3.33%
8,N#Cc1ccc(S(=O)(=O)NC(=O)c2csc(-c3ccco3)n2)cc1,-8.17%
9,CC(C)Cc1cc(C(=O)NCCn2nc3ccccn3c2=O)[nH]n1,-16.3%
10,O=C(c1cc2c(s1)CCC2)N1CCN(c2cnccn2)CC1,1.5%
11,COc1ccc(CCN)cc1-c1ccc(S(C)(=O)=O)cc1,-6.23%
12,COc1ncc(CN2CCCC(c3[nH]ncc3S(C)(=O)=O)C2)cn1 (stereo not given),7.24%
13,CN1C(=O)CC(c2ccccc2)C12CCN(CC1CCOCC1)CC2 (stereo not given),1.02%
14,CC1(C)Cc2cc(-c3cncn3CCNC3CCS(=O)(=O)C3)ccc2O1 (stereo not given),2.95%
15,COCCO[C@H]1CCN(Cc2ccsc2)[C@H]1Cc1cccnc1,-2.57%
16,CCCC(=O)N1CCC(c2cc3n(n2)[C@@H](C(F)(F)F)C[C@@H](C)N3)CC1,-10.3%
17,O=C(c1cscn1)N1CC[C@@H]2[C@@H]1CCN2CC1CCOCC1,5.3%
18,Cc1cc(Cn2c(=O)c3c(C(F)(F)F)cc(C)nc3n2C)on1,-0.976%
19,CS(=O)(=O)c1ccc(CN2CCCCC2c2ccc(F)cc2)cc1 (stereo not given),6.04%
20,CNC(=O)CN1CCC(c2cc(OC)cc(OC)c2)C1 (stereo not given),4.38%
21,CN1CC(C(=O)NCCc2ccc(F)c(Br)c2)CC1=O (stereo not given),3.57%
22,Cn1nccc1C(=O)N1CCC(n2cc(-c3ccsc3)nn2)CC1,-3.44%

row,SMILES,cytotoxicity at 10 µM
1,Cc1csc(N2CCCN(C(=O)c3c(C)oc(C)c3C)CC2)n1,3.75%
2,Cc1cc2n(n1)CC(CNCCNC(=O)c1ccc(F)cc1)CN2 (stereo not given),6.15%
3,O=C1CCCN1CC1CN(CC2CCOCC2)Cc2nccn2C1 (stereo not given),1.65%
4,Cc1nc(C(=O)N2CCC(c3cc(CCO)n(C)n3)C2)co1 (stereo not given),-5.42%
5,Cc1cc(C(=O)N2CC[C@@]3(O)CCN(C(=O)N4CCCC4)C[C@H]3C2)no1,-6.74%
6,CN(C)CCN1CCCC12CCCN(C(=O)c1cccnc1)C2 (stereo not given),-0.95%
7,O=C(c1ccncn1)N1C[C@H]2CCC[C@@]2(COCC2CCOCC2)C1,-79.2%
8,COC(C)(CNS(=O)(=O)c1cn(C)cn1)c1ccccc1F (stereo not given),-8.39%
9,c1csc(-c2nc(CN3CCOC(Cn4cncn4)C3)cs2)c1 (stereo not given),-3.91%
10,CC(Cn1cccn1)NCc1csc(COc2ccc(F)cc2)n1 (stereo not given),5.84%
11,CCc1ncc(C(=O)N2C[C@@H](C)O[C@@H](C)C2)cn1,-4.34%
12,Cc1nn(CC(=O)Nc2ccon2)c(C)c1Br,9.62%
13,CCn1nc(C(=O)N2CCCC2c2noc(C3CC3)n2)ccc1=O (stereo not given),5.65%
14,Cc1nc(C(C)C)sc1C(=O)NCC(C)(C)N1CCOCC1,-6.47%
15,Cc1noc(C)c1CN1CCC2(CC1)NC(=O)CC2c1cnn(C)c1 (stereo not given),5.64%
16,O=S(=O)(C1CC1)N1CCn2c(Cn3cncn3)cnc2C1,12.2%
17,Cc1cc(CN(C)Cc2csc(-c3ccc(C(C)C)cc3)n2)no1,41.1%
18,CC(C)NCc1cc2n(n1)CCN(C1CCCCC1)C2,-8.9%
19,COc1ccc(OC)c(C(C)NS(=O)(=O)c2cn(C)nc2C)c1 (stereo not given),8.35%
20,CCC(C)NC(=O)CS(=O)(=O)Cc1cc(Cl)ccc1OC (stereo not given),10.8%
21,CCCC1(NC(=O)C(c2ccccc2C)N(C)C)CC1 (stereo not given),-40.4%
22,CCOc1ccccc1C(CC(=O)Nc1nc(C)cs1)NC(C)=O (stereo not given),-10.9%

row,SMILES,cytotoxicity at 10 µM
1,CCCc1n[nH]c(C2CN(C(=O)CCn3nc(C)cc3C)CCO2)n1 (stereo not given),-11.9%
2,CCc1ccc(-n2nnc(C(=O)O)c2-c2ccncc2)cc1,3.02%
3,CN(Cc1cnn(C)c1)C(=O)NC1CCN(c2ncccn2)CC1,-5.82%
4,O=C(O)c1cn(CC2CCCN(c3nccc4occc34)C2)nn1 (stereo not given),-5.17%
5,Cn1nc(CNC(=O)c2ccc3nsnc3c2)c2c1CCOC2,6.53%
6,Cc1noc(CN2CCCC(Cn3nc(C)nc3C)C2)n1 (stereo not given),-5.04%
7,Cc1nnc(N2CCC(CCN(C)C)CC2)c(C#N)c1C,-1.33%
8,CCN1CCC2(CC1)CN(C(=O)c1cccnc1)c1ccc(Cl)cc12,-111%
9,O=C(Cc1ccc(F)cc1F)NCC(=O)Nc1ccccn1,3.24%
10,CCc1nnc2n1CCN(Cc1noc(-c3cccc(C)c3)n1)C2,12%
11,COCC1CC2(CCN(Cc3cnn(C)c3)CC2)CN1c1ncccn1 (stereo not given),-8.19%
12,CCCS(=O)(=O)N1C[C@@H]2CN(Cc3cnn(C)c3)CCO[C@@H]2C1,0.835%
13,Cc1cc(C)n(CC2CN(CC(=O)NCc3cccs3)CCO2)n1 (stereo not given),-9.89%
14,CCCn1c(=O)n(CCC(=O)N(C)Cc2ccc(C)o2)c2ccccc21,-3.26%
15,Cn1ccc(C(=O)N2CCCC(CNS(C)(=O)=O)C2)cc1=O (stereo not given),0.193%
16,CC(=O)N1CCC(CN2CCN(Cc3nccn3C)C(C)C2)CC1 (stereo not given),-15.4%
17,O=C(NCC1(CO)CC1)NC(c1nccs1)C1CC1 (stereo not given),1.23%
18,Cn1cc(C(=O)N2CCCN(c3cccnn3)CC2)c2ccccc21,4%
19,CCN1CCN(C(=O)Cn2ncc3c2c(C)nn3C(C)C)CC1,6.5%
20,CN(Cc1cc(C[C@@H]2C[C@H](N)C2(C)C)no1)c1ccccc1,-1.8%
21,COCCN1C(=O)CC(c2cccnc2)C12CCN(C)CC2 (stereo not given),-97.6%
22,CN1C(Cn2cccn2)C[C@@H]2CN(Cc3ccccn3)CC[C@@H]21 (stereo not given in full),0.763%

row,SMILES,cytotoxicity at 10 µM
1,COc1ccccc1CCNC(=O)CNC1CCc2nc(C)nn2C1 (stereo not given),-12.3%
2,Cc1nsc(C(=O)NCCc2ccc(Cl)cc2)n1,2.09%
3,COCCCN(Cc1ccncc1)C(=O)C1COc2ccccc2C1 (stereo not given),11.5%
4,NC(=O)N1CCC(C(=O)NCc2nncn2-c2ccccc2)CC1,-18.7%
5,Cc1cc(C)n(CCC(=O)N2CCC(Nc3cccnn3)CC2)n1,-6.36%
6,O=C(N[C@@H]1CCNC[C@H]1O)c1ccc(F)c(F)c1,5.79%
7,O=C(NC1CC1)C1CCCN(c2cc(-n3cncn3)ncn2)C1 (stereo not given),10.1%
8,CCc1ccc2nc(C)cc(C(=O)N[C@@H]3C[C@@H](CO)N(C)C3)c2c1,2.35%
9,Cc1csc(CNc2ccc(-c3nc(C4CC4)no3)cn2)n1,-16.2%
10,CCCn1nccc1-c1nccnc1CC1CCN(C(C)=O)C1 (stereo not given),1.34%
11,CSc1nccn1-c1cccc(C(=O)NCC(F)(F)F)c1,-0.312%
12,CCC(=O)N(CCN(C)C)Cc1ccc(F)c(F)c1,-4.38%
13,CCc1nnc(CN(C)C(=O)C(CC)n2c(CC)nc3ccccc32)o1 (stereo not given),-4.27%
14,CNc1cc(CCNC(=O)CC(C)C)nc(-c2ccccn2)n1,1.26%
15,COc1ccc2c(c1)OCC(CNc1cc(N)nc(SC)n1)C2 (stereo not given),34.4%
16,CNC(=O)c1cc(-c2ccccc2)nc2ncnn12,-4.66%
17,Cc1cccc(-c2nc(N)nc3c2CN(C(=O)C2CCCC2)C3C)c1 (stereo not given),13.2%
18,Cc1ccc(-c2cccc(-c3ccn(CCN4CCCC4)n3)c2)nn1,-8.74%
19,O=C(Cc1csc(-c2ccco2)n1)N1CCCC1Cn1cccn1 (stereo not given),-11.2%
20,Fc1cccc(CN2C[C@@H]3CN(Cc4ccccn4)C[C@@H]3C2)c1,-1.07%
21,O=C(NCCOc1ccccc1)C1NCCc2[nH]cnc21 (stereo not given),8.01%
22,Cc1ccccc1CN(Cc1ccc(S(C)(=O)=O)cc1)CC(C)C,16.6%
